Measurements: ChEMBL document CHEMBL1122591, “(Imidazolylphenyl)formamidines. A structurally novel class of potent histamine H2 receptor antagonists” (J Med Chem, 1984)

Assays:
[1] = biological target: Histamine H2 receptor (Cavia porcellus) (UniProt P47747); test: Evaluated in vitro for histamine H2 receptor antagonist activity by using histamine-stimulated chronotropic response of the guinea pig atrium; type: functional, tissue-based; conditions: Cardiac atrium
Summary of the method: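 A cumulative histamine concentration–response curve (rate) was then repeated with successive antagonist concentrations, each pre-incubated 30 min. Dose ratios compared histamine concentrations giving half-maximal stimulation with and without antagonist.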

Rattus norvegicus = test: Compound was evaluated in vivo for the gastric antisecretory activity in the lumen perfused stomach of the anesthetized rat after iv administration; type: functional
Summary of the method: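 Male Sprague–Dawley rats (250 g) were anesthetized with urethane (1 g/kg) and given a lumen-perfused stomach preparation. Acid secretion was driven by constant i.v. histamine infusion [1 mg/(kg h)]. ED50 was taken from the regression line of percent inhibition of acid output.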

[2] = Compound was evaluated for the ionization constant (pKa) by using potentiometric titration (ionization of end group); type: physicochemical
Summary of the method: (§1)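 Potentiometric titration of the hydrochloride salt with water as solvent.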

[3] = Compound was evaluated for the ionization constant (pKa) by using potentiometric titration (ionization of imidazole group); type: physicochemical; summary of the method: as §1

Sequence of Histamine H2 receptor (Cavia porcellus) (P47747 whole entry): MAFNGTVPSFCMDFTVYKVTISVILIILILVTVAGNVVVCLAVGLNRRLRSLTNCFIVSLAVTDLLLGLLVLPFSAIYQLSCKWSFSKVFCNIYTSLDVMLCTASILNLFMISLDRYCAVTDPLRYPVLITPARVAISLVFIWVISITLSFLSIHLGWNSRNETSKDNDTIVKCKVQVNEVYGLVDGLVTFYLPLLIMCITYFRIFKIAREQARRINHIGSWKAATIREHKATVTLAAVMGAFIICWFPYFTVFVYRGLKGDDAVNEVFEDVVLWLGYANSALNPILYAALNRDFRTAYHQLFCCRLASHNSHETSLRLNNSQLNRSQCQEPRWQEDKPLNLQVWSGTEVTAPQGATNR

Row | Kb [1] | pKa [2] | pKa [3] | Structure (SMILES) | ED50 (Rattus norvegicus)
1 | 4400 nM | – | – | C/N=C(/N)Nc1cccc(-c2c[nH]cn2)c1.Cl | 3.6 mg/kg
2 | 32 nM | – | – | CCC/N=C/Nc1ccc(-c2c[nH]cn2)cc1.Cl | 0.011 mg/kg
3 | – | 9.81 | 6.07 | NCCc1c[nH]cn1 [HISTAMINE] | –
4 | 24 nM | 8.88 | 5.58 | CC(C)/N=C/Nc1ccc(-c2c[nH]cn2)cc1.Cl | 0.019 mg/kg
5 | 1200 nM | – | – | C/N=C\Nc1ccc(-c2c[nH]cn2)cc1.Cl | 1.1 mg/kg
6 | 69 nM | – | – | CC(C)C/N=C/Nc1ccc(-c2c[nH]cn2)cc1.Cl | 0.026 mg/kg
7 | 5500 nM | – | – | Cl.N=C(N)Nc1cccc(-c2c[nH]cn2)c1 | 3.2 mg/kg

The remaining lines, values behind:

Row | Structure (SMILES) | Kb [1] | pKa [2] | pKa [3] | ED50 (Rattus norvegicus)
8 | CNC(=N)c1cccc(-c2c[nH]cn2)c1.Cl | 8700 nM | – | – | 3.5 mg/kg
9 | CC(C)(C)/N=C/Nc1ccc(-c2c[nH]cn2)cc1.O=S(=O)(O)O | – | – | – | 0.017 mg/kg
10 | Cl.N=C(N)c1cccc(-c2c[nH]cn2)c1 | 7200 nM | – | – | 10 mg/kg
11 | CN/C(=N\CCSCc1nc[nH]c1C)NC#N [CIMETIDINE] | – | -0.4 | – | 0.56 mg/kg
12 | CC/N=C/Nc1ccc(-c2c[nH]cn2)cc1.Cl | 19 nM | – | – | 0.02 mg/kg
13 | C=CC/N=C/Nc1ccc(-c2c[nH]cn2)cc1.O=C(O)/C=C/C(=O)O | 13 nM | – | – | 0.024 mg/kg
